Experimental data taken from ChEMBL document CHEMBL2010800, “Methoxychalcone inhibitors of androgen receptor translocation and function” (Bioorg Med Chem Lett, 2012).
Activity calls are given as the source filed them. No cut-off for these calls is given here.

Legend:
[1] = biological target: T1, Androgen receptor (Homo sapiens) (UniProt P10275); test: Antagonist activity at androgen receptor in human LNCAP cells assessed as decrease in prostate specific antigen mRNA level at 2.5 uM after 20 hrs by real time RT-PCR analysis; assay type: functional, cell-based
T1 sequence (whole entry): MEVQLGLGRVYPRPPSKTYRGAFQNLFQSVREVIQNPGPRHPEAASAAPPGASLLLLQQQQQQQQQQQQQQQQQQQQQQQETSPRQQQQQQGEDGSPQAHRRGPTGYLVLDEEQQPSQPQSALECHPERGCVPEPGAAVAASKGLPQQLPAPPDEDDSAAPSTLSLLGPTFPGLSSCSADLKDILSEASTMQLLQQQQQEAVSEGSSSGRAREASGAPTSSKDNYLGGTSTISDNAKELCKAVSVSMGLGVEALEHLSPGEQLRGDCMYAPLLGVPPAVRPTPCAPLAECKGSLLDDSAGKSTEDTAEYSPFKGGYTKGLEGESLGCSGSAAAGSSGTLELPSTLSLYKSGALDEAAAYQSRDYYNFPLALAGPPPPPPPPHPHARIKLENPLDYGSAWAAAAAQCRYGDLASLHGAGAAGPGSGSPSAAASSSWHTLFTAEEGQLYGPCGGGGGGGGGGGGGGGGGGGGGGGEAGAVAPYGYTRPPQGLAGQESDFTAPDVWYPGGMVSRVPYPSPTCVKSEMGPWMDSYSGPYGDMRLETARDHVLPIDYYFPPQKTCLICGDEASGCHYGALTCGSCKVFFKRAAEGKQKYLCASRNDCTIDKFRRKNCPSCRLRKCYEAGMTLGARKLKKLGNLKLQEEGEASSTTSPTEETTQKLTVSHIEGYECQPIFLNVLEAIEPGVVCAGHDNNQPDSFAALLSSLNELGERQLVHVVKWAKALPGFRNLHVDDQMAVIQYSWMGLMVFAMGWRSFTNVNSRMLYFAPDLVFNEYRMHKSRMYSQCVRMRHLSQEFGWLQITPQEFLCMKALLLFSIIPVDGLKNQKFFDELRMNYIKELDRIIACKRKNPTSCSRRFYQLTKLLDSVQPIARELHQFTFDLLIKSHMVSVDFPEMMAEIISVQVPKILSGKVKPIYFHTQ
Outline: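 LNCaP prostate cancer cells (AR carries T877A ligand-binding-domain mutation) exposed to compound at 2.5 μM for 20 hr; PSA mRNA quantified by real-time RT-PCR and expressed relative to DMSO-treated control cells set to 1; mean values, n = 3.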

[2] = biological target: T1, Androgen receptor (Homo sapiens); test: Antagonist activity at androgen receptor in human LNCAP cells assessed as inhibition of R1881-induced prostate specific antigen mRNA expression after 20 hrs by real time RT-PCR analysis relative to control; assay type: functional, cell-based
Outline: (§1)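 LNCaP cells were first kept 3 days in phenol red-free RPMI 1640 with 10% charcoal-stripped FBS and 1% antibiotic-antimycotic. They were then exposed for 20 hr to compound at 10, 5 or 1 μM together with 0.5 nM R1881. PSA and TMPRSS2 mRNA were quantified by real-time RT-PCR against DMSO-treated controls.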

[3] = biological target: T1, Androgen receptor (Homo sapiens); test: Antagonist activity at androgen receptor in human LNCAP cells assessed as inhibition of R1881-induced transmembrane protease serine 2 mRNA expression after 20 hrs by real time RT-PCR analysis; assay type: functional, cell-based; outline: as §1
[4] = biological target: T1, Androgen receptor (Homo sapiens); test: Agonist activity at androgen receptor in human LNCAP cells assessed as potentiation of R1881-induced prostate specific antigen mRNA expression at 1 uM after 20 hrs by real time RT-PCR analysis; assay type: functional, cell-based; outline: as §1
[5] = biological target: T1, Androgen receptor (Homo sapiens); test: Agonist activity at androgen receptor in human LNCAP cells assessed as potentiation of R1881-induced transmembrane protease serine 2 mRNA expression at 1 uM after 20 hrs by real time RT-PCR analysis; assay type: functional, cell-based; outline: as §1
Androgen receptor [6] = biological target: T2, Androgen receptor (Homo sapiens, UniProt P10275); test: Antagonist activity at androgen receptor in human LNCAP cells assessed as decrease in transmembrane protease serine 2 mRNA level after 20 hrs by real time RT-PCR analysis
T2 sequence (P10275 whole entry): T1 sequence (whole entry)

LNCaP = test: Cytotoxicity against human LNCAP cells after 3 days; assay type: functional, cell-based; details: 72 h
[7] = biological target: T1, Androgen receptor (Homo sapiens); details: LNCaP, 10 uM
[8] = biological target: T1, Androgen receptor (Homo sapiens); details: LNCaP, 10 uM; remark: listed apart in the source
[9] = biological target: T1, Androgen receptor (Homo sapiens); details: LNCaP, 10 uM; remark: listed apart in the source
Androgen receptor [10] = biological target: T2, Androgen receptor; test: Antagonist activity at androgen receptor in human LNCAP cells assessed as decrease in prostate specific antigen mRNA level after 20 hrs by real time RT-PCR analysis
[11] = biological target: T1, Androgen receptor (Homo sapiens); details: LNCaP, 10 uM; remark: listed apart in the source
[12] = biological target: T1, Androgen receptor (Homo sapiens); details: LNCaP, 10 uM; remark: listed apart in the source

inhibition [1]	inhibition [2]	inhibition [3]	Compound	also measured
87%			COc1cccc(OC)c1C(=O)/C=C/c1ccccc1C(F)(F)F	
81%			COc1cccc(OC)c1C(=O)/C=C/c1ccc([N+](=O)[O-])cc1[N+](=O)[O-]	
90%			COc1cccc(OC)c1C(=O)/C=C/c1ccc([N+](=O)[O-])cc1	
82%			COc1ccc(OC)c(C(=O)/C=C/c2ccc(C#N)cc2)c1	
85%	Dose-dependent effect	Dose-dependent effect	COc1ccc(C(=O)/C=C/c2ccc(C#N)cc2)cc1OC	
84%	Dose-dependent effect	Dose-dependent effect	COc1ccc(C(=O)/C=C/c2cccc([N+](=O)[O-])c2)c(OC)c1OC	Activity [4]: Active; Activity [5]: Active
	Dose-dependent effect	Dose-dependent effect	COc1ccc(C(=O)/C=C/c2ccc([N+](=O)[O-])cc2)cc1OC	
84%	Dose-dependent effect	Dose-dependent effect	COc1ccc(C(=O)/C=C/c2ccc([N+](=O)[O-])cc2)c(OC)c1OC	
81%			COc1ccc(C(=O)/C=C/c2cccc(C(F)(F)F)c2)c(OC)c1OC	
94%	Dose-dependent effect	Dose-dependent effect	COc1ccccc1C(=O)/C=C/c1ccccc1[N+](=O)[O-]	IC50 (Androgen receptor [6]): 750 nM; IC50 (LNCaP): 3400 nM; inhibition [7]: Dose-dependent effect; inhibition [8]: Active; inhibition [9]: Active; IC50 (Androgen receptor [10]): 600 nM; inhibition [11]: 99%; inhibition [12]: 89%
85%			COc1cccc(OC)c1C(=O)/C=C/c1cccc([N+](=O)[O-])c1	
63%			COc1ccccc1C(=O)/C=C/c1ccccc1	
94%			COc1ccccc1C(=O)/C=C/c1ccccc1C(F)(F)F	
